Measured values gathered from unrelated publications.
Each line is one published result; the experiments were not run side by side.
Target: Dual specificity tyrosine-phosphorylation-regulated kinase 1A (DYRK1A, Homo sapiens, UniProt Q13627)

| SMILES | test | setting | endpoint | result |
| --- | --- | --- | --- | --- |
| Cn1cncc1C1=CN(c2ncnc3[nH]cnc23)CCS1 | enzyme activity, inhibitor, radiometric | 2 µM | inhibition | 95.4% |
| COc1cc(Nc2c(C#N)cnc3cc(OCCCN4CCN(C)CC4)c(OC)cc23)c(Cl)cc1Cl | cell-free assay | 0.5 µM | remaining signal | 99.4% |
| CN1CCC2(CC1)NC(=O)c1c(c3ccc(Cl)c(Cl)c3n1C)C2C#N (racemic) | thermal stability, DSF | 10 µM | ΔTm | 1 °C |
| COc1cc2ncnc(Nc3ccc(Oc4ccccc4)c(C)c3C)c2cc1OC | enzyme activity, inhibitor | 1 µM | inhibition | 1% |
| O=C(O)c1ccc2c(c1)nc(NCCc1cccc(F)c1)c1ccncc12 | enzyme activity, inhibitor, radiometric | 1 µM | remaining activity | 8% |
| Cc1cc(NC(=O)c2cccc3cc(-c4cccc5[nH]nc(N)c45)ccc23)ccc1F | enzyme activity, inhibitor | 0.1 µM | activity vs control | 110% |
| Cc1cc(-n2nc(Cc3cc(F)cc(C(F)(F)F)c3)nc2C)ccc1C(N)=O | cell-free assay, competition with immobilised ligand | 1 µM | remaining binding | 92% |
| O=C(O)c1ccc2c(c1)nc(Nc1ccc3ccccc3c1)c1ncncc12 | enzyme activity, inhibitor, radiometric | 1 µM | remaining activity | -1% |
| CN(C)C1CCN(CC#Cc2nn(C3CCCC3)c3nc(NCc4ccccc4)ncc23)C1 (stereo not shown) | enzyme activity, inhibitor, FRET | 1 µM | inhibition | 4% |
| Cn1c2c(c3ccc(Cl)c(Cl)c31)C(C#N)C1(CCNCC1)NC2=O (racemic) | thermal stability, DSF | 10 µM | ΔTm | 2.5 °C |
| CN([C@@H]1CCc2c(CC(=O)O)c3cc(S(C)(=O)=O)ccc3n2C1)S(=O)(=O)c1ccc(F)cc1 | cell-free assay, competition with immobilised ligand | 1 µM | remaining binding | 81% |
| N#Cc1cccc(Nc2nc3cc(C(=O)O)ccc3c3cnccc23)c1 | enzyme activity, inhibitor, radiometric | 1 µM | remaining activity | -1% |
| Cn1c2c(c3ccc(Cl)c(Cl)c31)C(C#N)C1(CCN(C(=O)OC(C)(C)C)CC1)NC2=O (racemic) | thermal stability, DSF | 10 µM | ΔTm | -0.8 °C |
| CC(C)[C@H](CO)Nc1nc(Nc2cccc(Cl)c2)c2ncn(C(C)C)c2n1 | cell-free assay | 0.5 µM | remaining signal | 65.4% |
| Cc1c[nH]c2nccc(Oc3c(F)cc(Nc4cc(Cl)nc(N)n4)cc3F)c12 | cell-free assay, competition with immobilised ligand | 0.1 µM | remaining binding | 88% |
| O=C(O)c1ccc2c(c1)nc(Nc1cccc(F)c1)c1ncncc12 | enzyme activity, inhibitor, radiometric | 1 µM | remaining activity | 1% |

| SMILES | test | setting | endpoint | result |
| --- | --- | --- | --- | --- |
| Nc1ncnc2occ(-c3ccc(NC(=O)Nc4cc(C(F)(F)F)ccc4F)cc3)c12 | cell-free assay | 20 µM | remaining signal | 58% |
| CC1=C(C#N)[C@@H](c2ccc3[nH]nc(C)c3c2)C(C#N)=C(c2ccc(Cl)cc2)N1 | cell-free assay, competition with immobilised ligand | 1 µM | remaining binding | 100% |
| O=C(O)c1ccc2c(c1)nc(Nc1ccccc1)c1ccncc12 | enzyme activity, inhibitor, radiometric | 1 µM | remaining activity | 6% |
| CC/C(=N\NC(=O)NCc1cccc(O)c1)c1ccc(O)c(C)c1O | enzyme activity, inhibitor | 0.1 µM | inhibition | -4.7% |
| COc1cc(/C=C/C(=O)CC(=O)/C=C/c2ccc(O)c(OC)c2)ccc1O | enzyme activity, inhibitor | 1 µM | activity vs control | 20% |
| CC(=O)N1CCC(c2ccc(C(=O)NC(=N)N)cc2C(F)(F)F)CC1 | cell-free assay, competition with immobilised ligand | 1 µM | remaining binding | 74% |
| O=C(O)c1ccc2c(c1)nc(NCc1ccccc1)c1ncncc12 | enzyme activity, inhibitor, radiometric | 1 µM | remaining activity | 61% |
| O=C(O)c1cc(-c2ccc(C3CCNCC3)cc2)c2ccc(-c3ccc(C(F)(F)F)cc3)cc2c1 | cell-free assay, competition with immobilised ligand | 1 µM | remaining binding | 100% |
| Cn1c2c(c3ccc(Cl)c(Cl)c31)C(C#N)C(C)(C)NC2=O (stereo not shown) | thermal stability, DSF | 10 µM | ΔTm | 3.2 °C |
| C[C@@H]1CN(c2cc(-c3nn(C)c4ccc(OC5(C)CC5)cc34)ncn2)C[C@H](C)O1 | cell-free assay, competition with immobilised ligand | 1 µM | remaining binding | 81% |
| O=C(O)c1ccc2c(c1)nc(NCc1ccccc1)c1ccncc12 | enzyme activity, inhibitor, radiometric | 1 µM | remaining activity | 49% |
| CCN1/C(=C/C(C)=O)Sc2ccc(OC)cc21 | cell-free assay | 0.5 µM | remaining signal | 28.9% |
| Cc1c(NC(=O)c2cc(C(N)=O)nc3cc(F)ccc23)c(C(F)(F)F)nn1Cc1ccc(C(C)(C)C)cc1 | cell-free assay, competition with immobilised ligand | 1 µM | remaining binding | 100% |
| O=C(O)c1ccc2c(c1)nc(Nc1ccccc1)c1ncncc12 | enzyme activity, inhibitor, radiometric | 1 µM | remaining activity | 3% |
| O=C1Nc2ccc(Cl)cc2C1=Cc1cc(Cl)c(O)c(Cl)c1 | cell-free assay | 0.5 µM | remaining signal | 95.6% |
